A word on the IC50: it is the point on the concentration scale where inhibition reaches its midpoint. Low readings indicate greater potency, high ones weaker potency. The inhibition is the drop in the measured response relative to a control, in per cent.

Here are results for 21 compounds from ChEMBL document CHEMBL1165954, “Synthesis and in vitro antiprotozoal evaluation of substituted phenalenone analogues” (Bioorg Med Chem, 2010).

Structures are written as SMILES. Values after ≈ are worked out from the molar mass of the structure shown. Where only a bound is given, the exact number is not on record here.

One data set concerns Leishmania amazonensis. As to the kind of experiment: Antiprotozoal activity against promastigotes of Leishmania amazonensis MHOM/ BR/77/LTB0016 after 72 hrs by alamar blue assay. The settings on record: MHOM/ BR/77/LTB0016, 72 h. In kind it is functional, organism-based. The method, boiled down:
(§1)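 Log-phase promastigotes at 10^6/well in phenol-red-free RPMI 1640. Serum was heat-inactivated FBS at 20% for L. donovani and 10% for L. amazonensis. Cells were exposed to compound serial dilutions with 10% Alamar Blue at 26 °C for 72 h and read at 570 nm with a 630 nm reference. IC50 was taken by linear regression with 95% confidence limits. Three experiments were run in duplicate and analysed by paired two-tailed t-test.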
On the technique in general: Alamar Blue is a resazurin reagent that responds to reducing activity.

The subject of a further data set is Trypanosoma cruzi. The data set is described as follows: Antiprotozoal activity against epimastigotes of Trypanosoma cruzi Y by alamar blue assay. In kind it is functional, organism-based. The method, boiled down:
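Y-strain epimastigotes grown at 28 °C in LIT medium with 10% (v/v) heat-inactivated FBS. Growth inhibition was measured by the same Alamar Blue colorimetric method used for Leishmania promastigotes.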

The subject of another data set is Leishmania donovani. The data set is described as follows: Antiprotozoal activity against promastigotes of Leishmania donovani MHOM/IN/90/GE1F8R after 72 hrs by alamar blue assay. In kind it is functional, organism-based. The essentials: as §1
The nature of data set [1]: Cytotoxicity against human MCF7 cells assessed as growth inhibition at 10 uM after 72 hrs by MTT assay. It counts as cell-based. The essentials: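 MCF-7 cells in DMEM with 10% FBS, plated at 10,000 cells/well. After 72 h, MTT was added at 0.5 mg/mL final for 3 h at 37 °C. Formazan was dissolved in SDS–HCl (20% SDS, 0.02 M HCl) and absorbance read at 570 nm.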
(Tetrazolium dyes change colour on reduction, which living cells bring about.)

With `O=C1C=Cc2cccc3ccc(-c4cccs4)c1c23`, the 50% inhibitory concentration (IC50) in the data set on Leishmania amazonensis was 14.5 µg/mL (≈ 55.3 µM); in the data set on Trypanosoma cruzi it was above 100 µg/mL; in the data set on Leishmania donovani it was above 100 µg/mL. The inhibition at 72 h, 10 µM in data set [1] worked out at 4%.

As for `COC1c2cccc3ccc(-c4ccccc4)c(c23)C(=O)C1O` (configuration not stated), the IC50 in the data set on Leishmania amazonensis, in the data set with Trypanosoma cruzi and in the data set with Leishmania donovani was above 100 µg/mL each time. Besides, the inhibition at 72 h, 10 µM in data set [1] came to 17%.

In the case of `O=C1C(O)=Cc2cccc3ccc(-c4ccc(O)cc4)c1c23`, the half-maximal inhibitory concentration (IC50) in the data set with Leishmania amazonensis, in the data set on Trypanosoma cruzi and in the data set on Leishmania donovani was above 100 µg/mL throughout. Besides, the inhibition at 72 h, 10 µM in data set [1] is 23%.

`COc1ccc(C2=CC(=O)c3cccc4cccc2c34)cc1`: the IC50 in the data set with Leishmania amazonensis, with Trypanosoma cruzi and in the data set on Leishmania donovani was above 100 µg/mL throughout. Further, the inhibition at 72 h, 10 µM in data set [1] is 2%.

As to `OC1(c2ccccn2)C=Cc2cccc3ccc(-c4ccccn4)c1c23` (configuration not stated), the IC50 with Leishmania amazonensis, with Trypanosoma cruzi and in the data set on Leishmania donovani was above 100 µg/mL throughout. For the same compound, the inhibition at 72 h, 10 µM in data set [1] turned out to be 0%.

Take `COC1=Cc2cccc3ccc(-c4ccc(OC)cc4)c(c23)C1=O`: the 50% inhibitory concentration (IC50) in the data set on Leishmania amazonensis, with Trypanosoma cruzi and in the data set with Leishmania donovani was above 100 µg/mL in each case. In addition, the inhibition at 72 h, 10 µM in data set [1] came out at 15%.

For the compound `COc1ccc(-c2ccc3cccc4c3c2C(=O)C(O)C4O)cc1` (configuration not stated), the IC50 with Leishmania amazonensis, in the data set with Trypanosoma cruzi and in the data set with Leishmania donovani was above 100 µg/mL in each case.

For the compound `Cc1cccc(C)c1-c1ccc2cccc3c2c1C(=O)C=C3`, the results for the half-maximal inhibitory concentration (IC50) with Leishmania amazonensis, in the data set on Trypanosoma cruzi and with Leishmania donovani were 42.8 µg/mL (≈ 151 µM), 49.8 µg/mL (≈ 175 µM) and 27.8 µg/mL (≈ 97.8 µM), respectively. In addition, the inhibition at 72 h, 10 µM in data set [1] is 1%.

As to `O=C1C=Cc2cccc3ccc(-c4ccccn4)c1c23`, the IC50 with Leishmania amazonensis is 53.2 µg/mL (≈ 207 µM); with Trypanosoma cruzi it was above 100 µg/mL; in the data set with Leishmania donovani, above 100 µg/mL. Further, the inhibition at 72 h, 10 µM in data set [1] was determined as 0%.

`N#Cc1ccc2cccc3c2c1C(=O)C=C3`: the IC50 is 3.73 µg/mL (≈ 18.2 µM) with Leishmania amazonensis, above 100 µg/mL in the data set with Trypanosoma cruzi and 1.02 µg/mL (≈ 4.97 µM) in the data set on Leishmania donovani. In addition, the inhibition at 72 h, 10 µM in data set [1] came to 44%.

With `O=C1C=Cc2cccc3cccc1c23` [PERINAPHTHENONE], the IC50 with Leishmania amazonensis is 27.3 µg/mL (≈ 151 µM); in the data set with Trypanosoma cruzi, 2.62 µg/mL (≈ 14.5 µM); with Leishmania donovani it was 65.1 µg/mL (≈ 361 µM). Further, the inhibition at 72 h, 10 µM in data set [1] was 0%.

For `COC1=Cc2cccc3ccc(-c4ccccc4)c(c23)C1=O`, the IC50 in the data set with Leishmania amazonensis stood at 9.04 µg/mL (≈ 31.6 µM); with Trypanosoma cruzi, 48.3 µg/mL (≈ 169 µM); in the data set with Leishmania donovani, 29.9 µg/mL (≈ 104 µM). The inhibition at 72 h, 10 µM in data set [1] amounted to 14%.

On to `COc1ccc(-c2ccc3cccc4c3c2C(=O)C(O)=C4)cc1`, for which the concentration for half-maximal inhibition (IC50) in the data set on Leishmania amazonensis, with Trypanosoma cruzi and in the data set with Leishmania donovani was above 100 µg/mL in each case. Besides, the inhibition at 72 h, 10 µM in data set [1] worked out at 19%.

Take `Oc1ccc2cccc3c2c1C(c1ccco1)C=C3` (configuration not stated): the 50% inhibitory concentration (IC50) in the data set with Leishmania amazonensis, in the data set on Trypanosoma cruzi and in the data set on Leishmania donovani was above 100 µg/mL each time.

In the case of `O=C1C=Cc2cccc3ccc(-c4ccccc4)c1c23`, the IC50 with Leishmania amazonensis, in the data set on Trypanosoma cruzi and in the data set on Leishmania donovani was above 100 µg/mL in each case. In addition, the inhibition at 72 h, 10 µM in data set [1] was 5%.

For the compound `O=C1C(O)=Cc2c(-c3ccccc3)ccc3cccc1c23`, the IC50 in the data set on Leishmania amazonensis, in the data set with Trypanosoma cruzi and in the data set with Leishmania donovani was above 100 µg/mL in each case. For the same compound, the inhibition at 72 h, 10 µM in data set [1] came to 19%.

As to `O=C1C=Cc2cccc3ccc(-c4ccco4)c1c23`, the results for the IC50 with Leishmania amazonensis, in the data set on Trypanosoma cruzi and in the data set on Leishmania donovani were 8.39 µg/mL (≈ 34.1 µM), above 100 µg/mL and above 100 µg/mL, respectively. Also, the inhibition at 72 h, 10 µM in data set [1] was 14%.

Turning to `O=C1C(O)=Cc2cccc3ccc(-c4ccccc4)c1c23`, the half-maximal inhibitory concentration (IC50) with Leishmania amazonensis, with Trypanosoma cruzi and with Leishmania donovani was above 100 µg/mL in each case. Also, the inhibition at 72 h, 10 µM in data set [1] was found to be 22%.

Regarding `COc1ccc(-c2ccc3cccc4c3c2C=CC4=O)cc1`, the 50% inhibitory concentration (IC50) with Leishmania amazonensis was 4.43 µg/mL (≈ 15.5 µM); in the data set with Trypanosoma cruzi, 11.4 µg/mL (≈ 39.8 µM); in the data set with Leishmania donovani, above 100 µg/mL. For the same compound, the inhibition at 72 h, 10 µM in data set [1] is 17%.

As to `COc1ccc(-c2ccc3cccc4c3c2C(=O)C=C4)cc1`, the IC50 in the data set with Leishmania amazonensis is 0.83 µg/mL (≈ 2.9 µM); in the data set on Trypanosoma cruzi it was above 100 µg/mL; in the data set with Leishmania donovani it was above 100 µg/mL. Besides, the inhibition at 72 h, 10 µM in data set [1] is 13%.

For the compound `O=C1C(O)=Cc2c(-c3ccc(O)cc3)ccc3cccc1c23`, the IC50 in the data set with Leishmania amazonensis, in the data set with Trypanosoma cruzi and in the data set with Leishmania donovani was above 100 µg/mL throughout. Also, in data set [1], the inhibition at 72 h, 10 µM came out at 12%.
